Data published in ChEMBL document CHEMBL1135468 (J Med Chem, 2002).
*1 amine or outer side, *2 acyl side, *3 side chain or, on linkers, in order; H or OH if unused. Where a SMILES comes first, the peptide text is derived from it. Bridges are numbered along the chain shown (N, C = ends). [ ]: non-standard residue; d: D form. The star is where a group is joined. 6FAM = O=C1OC2(c3ccc(O)cc3Oc3cc(O)ccc32)c2cc(C(=O)*)ccc21; X1 = O=C([C@@H](O)CS[*:2])[*:1]; Orn = NCCC[C@H](N)C(=O)O; Mpa = O=C(O)CCS

Legend:
Vasopressin V1b receptor = target: T1, Vasopressin V1b receptor (Homo sapiens, UniProt P47901); test: Binding affinity towards human Vasopressin V1b receptor
T1 sequence (P47901 whole entry): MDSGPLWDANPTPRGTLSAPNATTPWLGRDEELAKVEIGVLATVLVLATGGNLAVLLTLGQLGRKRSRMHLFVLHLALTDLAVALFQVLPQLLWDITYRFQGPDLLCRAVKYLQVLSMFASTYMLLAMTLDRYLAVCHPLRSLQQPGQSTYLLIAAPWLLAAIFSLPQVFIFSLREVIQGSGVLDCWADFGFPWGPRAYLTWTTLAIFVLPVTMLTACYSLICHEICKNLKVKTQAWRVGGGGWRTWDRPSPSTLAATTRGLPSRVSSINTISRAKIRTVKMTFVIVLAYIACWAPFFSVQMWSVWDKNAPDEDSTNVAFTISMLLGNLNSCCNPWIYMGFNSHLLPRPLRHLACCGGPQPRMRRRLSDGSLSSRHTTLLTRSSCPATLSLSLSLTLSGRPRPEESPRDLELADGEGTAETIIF
How it was run: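 Competition binding on membranes from CHO cells stably expressing one human receptor, butyrate-treated (5 mM, overnight). Radioligands: OT, 200-250 pM [125I]OTA or 120-180 pM [125I]HO-LVA; V1a, 40-60 pM [125I]HO-LVA; V1b, 1-3 nM [3H]AVP. Competitor 1 pM-1 µM; nonspecific with 1 µM unlabeled ligand; 1 h, 30 °C. Ki by nonlinear least-squares, ≥3 experiments in triplicate.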

Oxytocin receptor = target: T2, Oxytocin receptor (Homo sapiens, UniProt P30559); test: Binding affinity for human oxytocin receptor
T2 sequence (P30559 whole entry): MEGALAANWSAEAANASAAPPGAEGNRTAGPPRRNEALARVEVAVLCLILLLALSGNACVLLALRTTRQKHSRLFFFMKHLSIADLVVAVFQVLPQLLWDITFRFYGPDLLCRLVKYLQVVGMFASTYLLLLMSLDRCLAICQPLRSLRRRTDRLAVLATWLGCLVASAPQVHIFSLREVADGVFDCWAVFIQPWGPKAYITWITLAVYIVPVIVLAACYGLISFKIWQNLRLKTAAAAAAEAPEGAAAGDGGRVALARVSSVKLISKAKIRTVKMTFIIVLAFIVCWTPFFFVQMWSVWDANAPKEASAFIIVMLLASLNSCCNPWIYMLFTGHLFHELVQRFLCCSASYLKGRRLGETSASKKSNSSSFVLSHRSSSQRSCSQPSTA

Vasopressin V2 receptor = Vasopressin V2 receptor (Homo sapiens, UniProt P30518); test: Binding affinity towards human Vasopressin V2 receptor
How it was run: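 Human V2 receptor stably expressed in CHO cells, butyrate-treated (5 mM, overnight); membranes at 5-10 µg protein/assay competed against 1-3 nM [3H]AVP. Fluorescent ligand ranged 1 pM-1 µM; nonspecific binding defined with 1 µM unlabeled ligand. Incubation 1 h at 30 °C. Ki from nonlinear least-squares fit of two independent experiments, each run in triplicate.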

Vasopressin V1a receptor = Vasopressin V1a receptor (Homo sapiens, UniProt P37288); test: Binding affinity for human Vasopressin V1a receptor
Chain of Vasopressin V1a receptor (P37288 whole entry): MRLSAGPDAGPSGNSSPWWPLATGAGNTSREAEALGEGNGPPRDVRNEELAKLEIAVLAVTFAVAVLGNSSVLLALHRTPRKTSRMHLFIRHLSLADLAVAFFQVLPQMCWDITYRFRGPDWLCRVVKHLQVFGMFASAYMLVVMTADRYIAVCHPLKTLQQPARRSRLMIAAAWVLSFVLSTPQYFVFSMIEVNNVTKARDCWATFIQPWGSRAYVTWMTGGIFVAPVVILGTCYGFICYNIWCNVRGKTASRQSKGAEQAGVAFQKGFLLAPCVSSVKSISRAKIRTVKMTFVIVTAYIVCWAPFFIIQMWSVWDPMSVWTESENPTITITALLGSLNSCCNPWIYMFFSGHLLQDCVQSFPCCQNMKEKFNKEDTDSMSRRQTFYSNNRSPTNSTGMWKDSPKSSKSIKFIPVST

Chain of Vasopressin V2 receptor (P30518 whole entry): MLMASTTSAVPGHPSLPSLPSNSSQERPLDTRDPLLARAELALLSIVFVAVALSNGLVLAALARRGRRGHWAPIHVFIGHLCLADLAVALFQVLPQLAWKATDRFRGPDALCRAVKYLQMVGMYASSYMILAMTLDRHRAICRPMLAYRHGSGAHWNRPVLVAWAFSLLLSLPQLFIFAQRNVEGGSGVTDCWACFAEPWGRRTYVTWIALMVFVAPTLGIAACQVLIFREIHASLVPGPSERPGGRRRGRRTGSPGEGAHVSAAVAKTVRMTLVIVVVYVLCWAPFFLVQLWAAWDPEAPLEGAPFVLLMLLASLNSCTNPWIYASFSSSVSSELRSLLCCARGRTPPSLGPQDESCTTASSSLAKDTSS

CC[C@H](C)[C@@H]1NC(=O)[C@H](Cc2ccc(O)cc2)NC(=O)CCSSC[C@@H](C(=O)N2CCC[C@H]2C(=O)N[C@@H](CCCNC(=O)c2ccc3c(c2)C2(OC3=O)c3ccc(O)cc3Oc3cc(O)ccc32)C(=O)NCC(N)=O)NC(=O)[C@H](CC(N)=O)NC(=O)[C@H]([C@@H](C)O)NC1=O ([Mpa]YITNCP[Orn](6FAM)G-NH2; disulfide 1-6)
Ki (Vasopressin V1b receptor): 282 nM
Ki (Oxytocin receptor): 0.4 nM
Ki (Vasopressin V2 receptor): > 10000 nM
Ki (Vasopressin V1a receptor): 30 nM

CC[C@H](C)[C@@H]1NC(=O)[C@H](Cc2ccc(O)cc2)NC(=O)[C@@H](O)CSSC[C@@H](C(=O)N2CCC[C@H]2C(=O)N[C@@H](CCCCNC(=O)c2ccc3c(c2)C2(OC3=O)c3ccc(O)cc3Oc3cc(O)ccc32)C(=O)NCC(N)=O)NC(=O)[C@H](CC(N)=O)NC(=O)[C@H]([C@@H](C)O)NC1=O (YITNCPK(6FAM)G-NH2; linker N-5 via X1)
Ki (Vasopressin V1b receptor): 53 nM
Ki (Oxytocin receptor): 0.32 nM
Ki (Vasopressin V2 receptor): > 10000 nM
Ki (Vasopressin V1a receptor): 17.3 nM

CC[C@H](C)[C@@H]1NC(=O)[C@H](Cc2ccc(O)cc2)NC(=O)[C@@H](O)CSSC[C@@H](C(=O)N2CCC[C@H]2C(=O)N[C@@H](CCCNC(=O)c2ccc3c(c2)C2(OC3=O)c3ccc(O)cc3Oc3cc(O)ccc32)C(=O)NCC(N)=O)NC(=O)[C@H](CC(N)=O)NC(=O)[C@H]([C@@H](C)O)NC1=O (YITNCP[Orn](6FAM)G-NH2; linker N-5 via X1)
Ki (Vasopressin V1b receptor): 87 nM
Ki (Oxytocin receptor): 0.17 nM
Ki (Vasopressin V2 receptor): > 1000 nM
Ki (Vasopressin V1a receptor): 11.8 nM

CC[C@H](C)[C@@H]1NC(=O)[C@H](Cc2ccc(O)cc2)NC(=O)CCSSC[C@@H](C(=O)N2CCC[C@H]2C(=O)N[C@@H](CCCCNC(=O)c2ccc3c(c2)C2(OC3=O)c3ccc(O)cc3Oc3cc(O)ccc32)C(=O)NCC(N)=O)NC(=O)[C@H](CC(N)=O)NC(=O)[C@H]([C@@H](C)O)NC1=O ([Mpa]YITNCPK(6FAM)G-NH2; disulfide 1-6)
Ki (Vasopressin V1b receptor): 150 nM
Ki (Oxytocin receptor): 1.8 nM
Ki (Vasopressin V2 receptor): > 10000 nM
Ki (Vasopressin V1a receptor): 25.5 nM
